Source: publication PMC7558257 (Acta Pharmaceutica Sinica. B, 2020)

Assays:
[1] = molecular target: Human dihydroorotate dehydrogenase (DHODH) (Homo sapiens, UniProt Q02127); assay: In vitro DHODH enzyme inhibition assay; type: biochemical; conditions: for inhibition at 10 µM: read-out: Inhibition (%) at 10 μmol/L; for potency loss relative to naphthyl compound 24: vs. 24
[2] = tested on: collagen-induced arthritis (CIA) in Wistar rats; assay: Collagen-induced arthritis; type: in vivo; conditions: for volumes of paws in CIA rats compared to model rats: orally once a day for 28 days, methotrexate 0.3 mg/kg; for arthritis score (stabilized, lastly): scale 0-4, model group around 2.3
In short: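 Adult male Wistar rats (130–150 g) were immunized with emulsified bovine type II collagen on Days 1 and 7. Dosing was oral, once daily for 28 days, with 0.5% CMC-Na vehicle. Arthritis was scored 0–4 daily, blinded. Body weight was taken every 3 days, plus hind-paw volume and terminal joint histopathology. Data are mean ± SEM.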

[3] = tested on: ICR mice; assay: Acute toxicity study in mice; type: in vivo
[4] = In vivo single dose PK study in rats; conditions: male, Sprague-Dawley, rat, plasma
In short: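 Male Sprague–Dawley rats (n = 3 per route) received the test compound at 1 mg/kg i.v. or 10 mg/kg p.o. Heparinized blood was sampled at 5, 15 and 30 min and at 1, 2, 4, 8 and 24 h. Levels were quantified by LC/MS/MS, with noncompartmental PK analysis. For i.v., Cmax was taken as C0.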

Chain of Human dihydroorotate dehydrogenase (DHODH) (Q02127 whole entry): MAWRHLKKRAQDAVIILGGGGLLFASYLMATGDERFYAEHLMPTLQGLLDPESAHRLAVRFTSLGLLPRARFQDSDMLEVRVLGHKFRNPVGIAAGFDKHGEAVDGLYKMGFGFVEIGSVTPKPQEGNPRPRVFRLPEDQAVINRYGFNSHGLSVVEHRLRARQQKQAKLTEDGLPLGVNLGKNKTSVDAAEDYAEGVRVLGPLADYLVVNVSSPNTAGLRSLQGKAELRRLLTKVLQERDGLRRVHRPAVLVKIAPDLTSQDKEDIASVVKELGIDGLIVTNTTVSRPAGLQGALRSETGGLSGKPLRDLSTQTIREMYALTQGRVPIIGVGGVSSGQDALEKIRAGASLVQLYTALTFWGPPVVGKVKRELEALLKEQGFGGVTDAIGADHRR

Compound	IC50 [1] [nM]	inhibition at 10 µM [1] [%]	other results
C/C(=C\c1ccc(C)c(C)c1)C(=O)Nc1ccccc1C(=O)O [Compound 16]	394 ± 4	92.9	–
COc1ccc(/C=C(\C)C(=O)Nc2ccccc2C(=O)O)cc1 [Compound 14]	561 ± 14	88.7	–
O=C(COc1ccc2ccccc2c1)Nc1ccccc1C(=O)O [Compound 36]	1870 ± 48	76.1	–
C/C(=C\c1ccc(Cl)c(C(F)(F)F)c1)C(=O)Nc1ccccc1C(=O)O [Compound 18]	894 ± 63	84.6	–
C/C(=C\c1cc(Cl)cc(Cl)c1)C(=O)Nc1ccccc1C(=O)O [Compound 21]	724 ± 28	89.4	–
C/C(=C\c1ccc(-c2ccccc2)cc1)C(=O)Nc1ccccc1C(=O)O [Compound 33]	626 ± 13	89.8	–
C/C(=C\c1ccc2c(c1)CCCC2)C(=O)Nc1ccccc1C(=O)O [Compound 23]	115 ± 1	85.2	–
C/C(=C\c1ccc2ccccc2c1Cl)C(=O)Nc1ccccc1C(=O)O [Compound 29]	78 ± 3	96.4	–
C/C(=C\c1ccc2c(c1)CCC2)C(=O)Nc1ccccc1C(=O)O [Compound 22]	252 ± 17	86.9	–
C/C(=C\c1ccc(Cl)c(Cl)c1)C(=O)Nc1ccccc1C(=O)O [Compound 19]	529 ± 24	91.7	–
C/C(=C\c1ccc(C(F)(F)F)cc1)C(=O)Nc1ccccc1C(=O)O [Compound 12]	1040 ± 40	82.3	–
C/C(=C\c1cc2ccccc2cn1)C(=O)Nc1ccccc1C(=O)O [Compound 31]	646 ± 9	87.4	potency loss relative to naphthyl compound 24 [1]: 8 fold
CC(C)(Oc1ccc2ccccc2c1)C(=O)Nc1ccccc1C(=O)O [Compound 37, 2-(2-Methyl-2-(naphthalen-2-yloxy)propanamido)benzoic acid]	> 10000	20.3	–
C/C(=C\c1ccc2ccccc2c1Br)C(=O)Nc1ccccc1C(=O)O [Compound 30]	58 ± 1	90.2	–
C/C(=C\c1ccc(C(C)(C)C)cc1)C(=O)Nc1ccccc1C(=O)O [Compound 15]	836 ± 21	86.6	–
C/C(=C\c1cccc(Oc2ccccc2)c1)C(=O)Nc1ccccc1C(=O)O [Compound 35]	597 ± 6	89.5	–

Compound	IC50 [1] [nM]	inhibition at 10 µM [1] [%]	other results
C/C(=C\c1cc2ccccc2n1C)C(=O)Nc1ccccc1C(=O)O [Compound 32, (E)-2-(2-Methyl-3-(1-methyl-1H-indol-2-yl)acrylamido)benzoic acid]	317 ± 8	84.3	potency loss relative to naphthyl compound 24 [1]: 4 fold
C/C(=C\c1ccc2ccccc2c1)C(=O)Nc1ccccc1C(=O)O [Compound 24]	75 ± 2	93.9	–
O=C(COc1ccc([N+](=O)[O-])cc1)Nc1ccccc1C(=O)O [Compound 9, 2-(2-(4-Nitrophenoxy)acetamido)benzoic acid]	–	45.3	–
O=C(COc1ccccc1)Nc1ccccc1C(=O)O [Compound 10]	–	31.7	–
C/C(=C\c1ccc2c(Cl)cccc2c1)C(=O)Nc1ccccc1C(=O)O [Compound 27]	256 ± 9	96.8	–
COc1ccc(/C=C(\C)C(=O)Nc2ccccc2C(=O)O)cc1OC [Compound 20]	612 ± 11	91.5	–
CN(Cc1cnc2nc(N)nc(N)c2n1)c1ccc(C(=O)N[C@@H](CCC(=O)O)C(=O)O)cc1 [methotrexate, reference compound]	–	–	volumes of paws in CIA rats compared to model rats ([2]; 54 at 10 and 30 mg/kg): significantly decreased
C/C(=C\c1ccc(C)c(Cl)c1)C(=O)Nc1ccccc1C(=O)O [Compound 17]	384 ± 16	91	–
C/C(=C\c1ccc2ccccc2c1Cl)C(=O)Nc1ccc(F)cc1C(=O)O [Compound 54]	–	98.7	behavior and mortality ([3]; single intragastric dose 300 and 500 mg/kg, 14 days observation, n = 3): No obvious abnormal in behaviors or mortality; morphological examination of liver and kidney ([3]; single intragastric dose 300 and 500 mg/kg, day 14): did not find remarkable injury; body weight change compared to control group ([3]; single intragastric dose 300 and 500 mg/kg, end of experiment (day 14)): no significant change in body weight; tolerated dose ([3]; single intragastric dose, mice): ≥ 500 mg/kg; AUC ([4]; iv, 1 mg/kg): 381 µg·h/mL; Cmax ([4]; iv, 1 mg/kg): 31.5 µg/mL; Vd ([4]; iv, 1 mg/kg): 0.069 L/kg; clearance ([4]; iv, 1 mg/kg): 2.6 mL/h/kg; half-life ([4]; iv, 1 mg/kg): 18.1 h; bioavailability ([4]; oral, 10 mg/kg): 67.1%; AUC ([4]; po, 10 mg/kg): 2560 µg·h/mL; Cmax ([4]; po, 10 mg/kg): 77.8 µg/mL; Tmax ([4]; po, 10 mg/kg): 4.67 h; half-life ([4]; po, 10 mg/kg): 21.5 h; arthritis score (stabilized, lastly) ([2]; 10 mg/kg orally once a day for 28 days): around 1; arthritis score (stabilized, lastly) ([2]; 30 mg/kg orally once a day for 28 days): ~0.6; histopathological symptoms of arthritis in ankle joints (H&E) ([2]; 54 at 10 and 30 mg/kg, after four weeks of therapy, dose-dependent): significantly alleviated; volumes of paws in CIA rats compared to model rats ([2]; 54 at 10 and 30 mg/kg): significantly decreased
C/C(=C\c1ccc2ccccc2c1F)C(=O)Nc1ccccc1C(=O)O [Compound 28]	57 ± 2	89.3	–
C/C(=C\c1ccc2cc(Br)ccc2c1)C(=O)Nc1ccccc1C(=O)O [Compound 26]	448 ± 8	85.4	–
C/C(=C\c1ccccc1)C(=O)Nc1ccccc1C(=O)O [Compound 11]	–	85.6	–
C/C(=C\c1ccc(Oc2ccccc2)cc1)C(=O)Nc1ccccc1C(=O)O [Compound 34]	630 ± 14	90.4	–
COc1ccc2cc(/C=C(\C)C(=O)Nc3ccccc3C(=O)O)ccc2c1 [Compound 25]	129 ± 8	88.2	–
C/C(=C\c1ccc(C(F)(F)F)nc1)C(=O)Nc1ccccc1C(=O)O [Compound 13]	6110 ± 102	69.3	–
O=C(/C=C/c1ccc2ccccc2c1)Nc1ccccc1C(=O)O [Compound 38]	712 ± 12	87.5	–

Continued, in another order:

IC50 [1] [nM]	inhibition at 10 µM [1] [%]	Compound	other results
> 10000	29.6	COC(=O)c1ccccc1NC(=O)/C(C)=C/c1ccc2ccccc2c1 [Compound 52, Methyl (E)-2-(2-methyl-3-(naphthalen-2-yl)acrylamido)benzoate]	DHODH inhibition, result in words [1]: completely inactive
85 ± 4	88.6	O=C(Nc1ccccc1C(=O)O)/C(Br)=C/c1ccc2ccccc2c1 [Compound 40]	–
–	90	C/C(=C\c1ccc2ccccc2c1)C(=O)Nc1ccc(F)cc1C(=O)O [Compound 42]	improvement in potency for inhibition of DHODH vs. 24 ([1]; 42 vs. 24): 1 fold
–	98.6	C/C(=C\c1ccc2ccccc2c1Br)C(=O)Nc1ccc(F)cc1C(=O)O [Compound 55]	–
61 ± 1	88.6	O=C(Nc1ccccc1C(=O)O)/C(Cl)=C/c1ccc2ccccc2c1 [Compound 39]	–
688 ± 6	82.9	C/C(=C\c1ccc2ccccc2c1)C(=O)Nc1ccc(C)cc1C(=O)O [Compound 46]	–
1691 ± 14	74.1	C/C(=C\c1ccc2ccccc2c1)C(=O)Nc1ccncc1C(=O)O [Compound 50, (E)-4-(2-Methyl-3-(naphthalen-2-yl)acrylamido)nicotinic acid]	–
2130 ± 110	79.3	C/C(=C\c1ccc2ccccc2c1)C(=O)Nc1sccc1C(=O)O [Compound 49]	–
874 ± 5	87.4	C/C(=C\c1ccc2ccccc2c1)C(=O)Nc1ccc(C(F)(F)F)cc1C(=O)O [Compound 48]	–
> 10000	34.9	C/C(=C\c1ccc2ccccc2c1)C(=O)Nc1cc(F)ccc1C(=O)O [Compound 43]	–
> 10000	48.2	COc1ccc(NC(=O)/C(C)=C/c2ccc3ccccc3c2)c(C(=O)O)c1 [Compound 47]	–
623 ± 1	83	C/C(=C\c1ccc2ccccc2c1)C(=O)Nc1ccc(Cl)cc1C(=O)O [Compound 44]	–
5350 ± 172	66.9	C/C(=C\c1ccc2ccccc2c1)C(=O)Nc1ccccc1C(N)=O [Compound 51]	–
–	98	C/C(=C\c1ccc2ccccc2c1F)C(=O)Nc1ccc(F)cc1C(=O)O [Compound 53]	–
606 ± 31	82.8	CC/C(=C\c1ccc2ccccc2c1)C(=O)Nc1ccccc1C(=O)O [Compound 41]	–
1820 ± 20	80.8	C/C(=C\c1ccc2ccccc2c1)C(=O)Nc1ccc(Br)cc1C(=O)O [Compound 45]	–
